Shown are actives, neighbours in structure and some others; about 3.3% of the full set was active somewhere.
mABHD4 FP – ABHD4 inhibitors, primary screen, biochemical, fluorescence polarization, mouse; (Lyso)-N-acylphosphatidylethanolamine lipase (Mus musculus), Q8VD66; purified mABHD4, FP-Rh probe fluorescence polarization; inhibition, % at 8.92 µM; 370,000 compounds, 0.54% hits; AID 720543, 2013;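 active = inhibition exceeding the mean over every tested compound plus 3 SD, cut at about 30% in these data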;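 note: 0% = plate median of compound wells and 100% = S159A mutant with DMSO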
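Assay system: wild-type mouse ABHD4 protein; compound: single nominal dose of 8.92 µM, 0.89% DMSO final; schedule: 45 min + 60 min at 25 °C; measured by: FP readout, ex 525 nm / em 598 nm; evaluation: % inhibition of FP-Rh probe binding versus controls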
HTRA1 inhibitor – HTRA1 serine protease inhibitors, primary screen, biochemical, fluorescence polarization, HTS. recombinant HTRA1, FP-rhodamine activity-based probe. AID 504803, 2011. inhibition, % at 5.96 µM. 340,000 compounds, 0.5% hits; in the data active = inhibition above about 36%;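 note: 0% = enzyme with DMSO and 100% = wells lacking enzyme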
PRMT1 FP inh – PRMT1 methyltransferase inhibitors, primary screen, biochemical, fluorescence polarization | recombinant PRMT1, activity-based probe fluorescence polarization | inhibition, % at 2.79 µM | 370,000 compounds, 1.3% hits | AID 652257, 2013;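 active = inhibition above about 21% made by adding two undisclosed values, limit read from the data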
Target sequence (Q99873 whole entry, looked up): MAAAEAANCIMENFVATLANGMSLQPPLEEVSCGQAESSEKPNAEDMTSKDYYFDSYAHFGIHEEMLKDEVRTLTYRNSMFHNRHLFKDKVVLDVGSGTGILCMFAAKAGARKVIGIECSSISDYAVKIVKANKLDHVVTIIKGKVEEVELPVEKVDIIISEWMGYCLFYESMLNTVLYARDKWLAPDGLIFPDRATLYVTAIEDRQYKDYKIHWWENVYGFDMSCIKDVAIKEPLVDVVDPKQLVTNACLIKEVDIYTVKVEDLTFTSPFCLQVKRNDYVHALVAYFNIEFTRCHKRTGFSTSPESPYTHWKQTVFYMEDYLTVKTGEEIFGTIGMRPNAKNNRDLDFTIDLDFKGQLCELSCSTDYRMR
rCAG binder – binders of r(CAG) RNA repeats, primary screen, biochemical, fluorescence; r(CAG) RNA repeat, TO-PRO-1 dye displacement fluorescence; AID 651821, 2012; inhibition, % at 3 µM; 370,000 compounds, 1.3% hits;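 active = inhibition above the plate cutoff, the mean of all test compounds on that plate plus 3 SD, cut at about 35% in these data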;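 note: 0% = DMSO alone and 100% = 100 µM mitoxantrone as full dye displacement; higher means more dye released from RNA so lower well fluorescence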
SIAE inh – human SIAE inhibitors, primary screen, biochemical, fluorescence polarization, FP-Rh probe, 1536-well HTS | inhibition, % at 9.66 µM | 370,000 compounds, 0.69% hits | Sialate O-acetylesterase (Homo sapiens), Q9HAT2 | SIAE FP-Rh probe binding;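 active = inhibition above a cutoff: mean of compounds within the control limits plus 3 SD of those, cut at about 17% in these data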;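 note: 0% = plate median of compound wells and 100% = probe without SIAE protein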
Active calls of the source: *.

For CCOC(=O)[C@@]12CCCC=C1N(CCc1ccc(Cl)cc1)C(=O)[C@H]2CC(=O)NCCCCc1ccccc1 the results were mABHD4 FP -7.9, PRMT1 FP inh -4.0, rCAG binder 3.5 and SIAE inh -7.0.
O=C1CSC(=S)N1N=Cc1cccc(OCc2ccccc2)c1 was read as mABHD4 FP 0.8, HTRA1 inhibitor -15.8, PRMT1 FP inh 11.7, rCAG binder 25.7 and SIAE inh -8.0.
`NC1=NC(=O)/C(=C/c2cn(CCC(=O)O)nc2-c2ccc(Cl)cc2)S1` gave mABHD4 FP -7.8, HTRA1 inhibitor -0.6, PRMT1 FP inh -1.6, rCAG binder 9.6 and SIAE inh -2.2.
O=C(CN1C(=O)S/C(=C\c2ccc(-c3cc(C(=O)O)ccc3Cl)o2)C1=O)Nc1ccc2c(c1)OCO2 was read as mABHD4 FP 16.8, HTRA1 inhibitor -26.9, PRMT1 FP inh 17.7, rCAG binder 48.9* and SIAE inh -17.9.
Screening Cc1cc(=O)[nH]c(SCC(=O)Nc2nc3ccccc3s2)n1 returned mABHD4 FP -3.0, HTRA1 inhibitor 8.5, PRMT1 FP inh 21.2*, rCAG binder 7.1 and SIAE inh -8.7.
For CC(=Nc1ccc(C)cc1)c1sc2ccccc2c1O the results were mABHD4 FP 13.1, HTRA1 inhibitor -19.1, PRMT1 FP inh 24.5*, rCAG binder -0.7 and SIAE inh 3.7.
`CN1CCN(C(c2ccc(C(F)(F)F)cc2)c2cc(Cl)c3cccnc3c2O)CC1` (stereo unspecified) gave mABHD4 FP -7.4, PRMT1 FP inh -5.2, rCAG binder 2.9 and SIAE inh 6.7.
Screening Cc1ccc(NC(=O)CN2C(=O)N/C(=C/c3cc(C)n(-c4ccc(C(=O)O)cc4)c3C)C2=O)cc1 returned mABHD4 FP -1.6, HTRA1 inhibitor -11.0, PRMT1 FP inh 7.1, rCAG binder 36.9* and SIAE inh -1.0.
Cc1[nH]c2ccccc2c1CC(=O)Nc1ccc(N(C)c2cccnc2)c(-c2cccc(Cl)c2)c1 was read as mABHD4 FP 30.1*, PRMT1 FP inh 1.7, rCAG binder 14.3 and SIAE inh 4.2.
For CCN1CCCCC(NC(=O)c2ccccc2C)C1=O (stereo unspecified) the results were mABHD4 FP 4.9, PRMT1 FP inh -2.8, rCAG binder -0.8 and SIAE inh -1.0.
For O=C(Nc1cccc(-c2csc(Nc3ccc(Cl)cc3)n2)c1)c1cccc(C(F)(F)F)c1 the results were mABHD4 FP -6.5, HTRA1 inhibitor 13.3, PRMT1 FP inh -0.9, rCAG binder 40.1* and SIAE inh 13.5.
`COc1ccccc1C1C(C(C)=O)=C(C)N=c2s/c(=C\c3cc(OC)c(OC)c(OC)c3)c(=O)n21` (stereo unspecified) gave mABHD4 FP 2.5, HTRA1 inhibitor 1.7, PRMT1 FP inh 1.4, rCAG binder 2.2 and SIAE inh 1.1.
COC(=O)c1cc2c(c3c4cc(C)ccc4n(S(=O)(=O)c4ccc(OC)cc4)c13)C(=O)N(C)C2 was read as mABHD4 FP -0.8, PRMT1 FP inh 0.0, rCAG binder 13.2 and SIAE inh -3.1.
`C/C(=N\Nc1nc2ccccc2c(=O)n1O)c1ccco1` gave mABHD4 FP 11.3, HTRA1 inhibitor 16.7, PRMT1 FP inh 36.1*, rCAG binder 7.4 and SIAE inh 3.4.
For CCN(CC)S(=O)(=O)c1ccc2c(c1)nc(SCn1nnc3ccccc3c1=O)n2CC the results were mABHD4 FP -3.5, HTRA1 inhibitor -1.6, PRMT1 FP inh 21.9*, rCAG binder 7.6 and SIAE inh 2.1.
For Cc1ccc2c(c1)sc[n+]2Cc1ccccc1 the results were mABHD4 FP 6.3, HTRA1 inhibitor 3.4, PRMT1 FP inh 64.2*, rCAG binder 2.2 and SIAE inh 0.8.
CCCN(CCC)C(=O)c1ccc2c(c1)N(Cc1ccccc1)C(=O)CS2=O (stereo unspecified) was read as mABHD4 FP -0.5, HTRA1 inhibitor 0.0, PRMT1 FP inh 23.9*, rCAG binder -13.1 and SIAE inh 4.5.
Screening Cc1nc2c(C(=O)NCCC3=CCCCC3)c[nH]n2c(=O)c1Cl returned mABHD4 FP -31.0, HTRA1 inhibitor -10.8, PRMT1 FP inh 4.9, rCAG binder 71.4* and SIAE inh 6.2.
`COc1ccc(-c2sc(Nc3cccc4ccccc34)n[n+]2C)c(C)c1C` gave mABHD4 FP 3.5, HTRA1 inhibitor 1.1, PRMT1 FP inh -0.8, rCAG binder 0.8 and SIAE inh -1.0.
For Cc1ccc(NC(=O)/C(C#N)=N/Nc2ccc(C(=O)O)cc2)c(C)c1 the results were mABHD4 FP -9.5, HTRA1 inhibitor 8.3, PRMT1 FP inh -0.2, rCAG binder 4.0 and SIAE inh 1.2.
O=C(NCCC1=CCCCC1)c1cnc2n(c1=O)CCS2 was read as mABHD4 FP 0.4, HTRA1 inhibitor 0.5, PRMT1 FP inh 0.0, rCAG binder -2.6 and SIAE inh -7.3.
Screening CCOc1cc(N2CCOCC2)c(OCC)cc1NC(=O)CSc1ccccc1C(=O)O returned mABHD4 FP 8.8, HTRA1 inhibitor -3.5, PRMT1 FP inh 4.0, rCAG binder 8.2 and SIAE inh 9.5.
Cc1cc(NC2=CC(=O)C(=O)c3ccccc32)no1 was read as mABHD4 FP 22.1, HTRA1 inhibitor 11.2, PRMT1 FP inh -1.2, rCAG binder 3.5 and SIAE inh 7.6.
`O=C(Nc1ccc(N2CCOCC2)cc1)c1ccc2ncsc2c1` gave mABHD4 FP -2.9, HTRA1 inhibitor 2.6, PRMT1 FP inh 22.1*, rCAG binder 7.2 and SIAE inh 1.7.
For Cc1oc(-c2cccs2)nc1CS(=O)CC(=O)NCCc1ccccc1 (stereo unspecified) the results were mABHD4 FP 6.8, HTRA1 inhibitor -4.5, PRMT1 FP inh 22.2*, rCAG binder 7.9 and SIAE inh -4.9.
Screening Cc1cccc(-c2n[nH]c(=S)n2/N=C/c2ccc(C)o2)c1 returned mABHD4 FP -12.6, HTRA1 inhibitor 2.6, PRMT1 FP inh 21.7*, rCAG binder 11.9 and SIAE inh 0.8.
`CC(C)C(C)(C#N)NC(=O)CSc1nc2scc(-c3ccco3)c2c(=O)n1-c1ccccc1` (stereo unspecified) gave mABHD4 FP -19.3, HTRA1 inhibitor 23.2, PRMT1 FP inh 22.1*, rCAG binder 15.4 and SIAE inh -7.3.
CC(C)c1ccc(C(CC(=O)c2ccc(Cl)cc2)C(=O)O)cc1 (stereo unspecified) was read as mABHD4 FP -8.8, HTRA1 inhibitor -2.1, PRMT1 FP inh -2.4, rCAG binder 45.1* and SIAE inh 3.0.
COc1cc(/C=C/C(=O)O)cc(S(=O)(=O)Nc2ccc3cn[nH]c3c2)c1OC was read as mABHD4 FP 6.5, HTRA1 inhibitor 4.6, PRMT1 FP inh 2.4, rCAG binder 3.0 and SIAE inh 0.1.
`COCCNC(=O)c1c[nH]c2cc(OC)c(OC)cc2c1=O` gave mABHD4 FP 1.2, HTRA1 inhibitor 4.7, PRMT1 FP inh 24.6*, rCAG binder 0.9 and SIAE inh -3.1.
`COc1ccccc1CNC(=O)C(Cc1ccccc1)NC(=O)c1ccccc1` (stereo unspecified) gave mABHD4 FP -2.3, HTRA1 inhibitor -4.3, PRMT1 FP inh 3.0, rCAG binder 1.8 and SIAE inh -4.5.

Assay outcomes deposited in PubChem BioAssay by The Scripps Research Institute Molecular Screening Center.
